PMC10786304 (Proceedings of the National Academy of Sciences of the …, 2024)
≈ marks a conversion by molar mass, not a printed value.

Tests used:
M. abscessus ATCC 19977 = assay: microbe, parasite or virus in culture; assay type: cell-based, Mycobacterium abscessus; conditions: Mycobacteroides abscessus, ATCC19977, 120 h, read-out: MIC M. abs
[1] = test system: purified M. smegmatis ATCC 19420 ribosomes; assay: Mycobacterial cell-free translation inhibition assay; assay type: biochemical, Mycobacterium smegmatis; conditions: read-out: IC50 M. smg ribo
[2] = test system: M. abscessus ATCC 19977 ∆3508c (∆whiB7); assay: MIC, isogenic deletion mutant ∆whiB7; assay type: cell-based, Mycobacterium abscessus; conditions: versus wild type
[3] = test system: M. abscessus ATCC 19977 ∆2780c (∆tetV); assay: MIC, isogenic deletion mutant ∆tetV; assay type: cell-based, Mycobacterium abscessus; conditions: for WT/∆2780c ratio: WT MIC divided by ∆tetV MIC
[4] = test system: M. abscessus ATCC 19977 ∆3508c ∆2780c; assay: MIC, double deletion mutant ∆whiB7 ∆tetV; assay type: cell-based, Mycobacterium abscessus; conditions: ∆tetV MIC divided by ∆whiB7 ∆tetV MIC
Mab ATCC 19977 = assay: Whole-cell accumulation assay; assay type: cell-based, Mycobacterium abscessus; conditions: 100 µM compound, 30 min; mean ± SD
In short: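 Mab grown in MHB2 + 0.05% tyloxapol (37 °C, shaking) to OD600 0.5–0.6 was washed in PBS with 0.05% Tween-80 and 5% glucose. The concentrated suspension was incubated with 100 µM compound (1% DMSO) for 30 min at 37 °C, then washed three times; an aliquot was taken for CFU. Pellets were lysed and filtered supernatant quantified by LC-MS/MS. A = C×V/CFU, normalized to 10^10 CFU. Biological triplicate, mean and SD; ANOVA with Dunnett versus SPC.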

[5] = test system: M. abscessus ATCC 19977 ∆2780c (∆tetV); conditions: ref [7], [17]; cited from earlier work
[6] = test system: 2593-resistant spontaneous Mab mutants (Mab ATCC 19977); assay: Selection and MIC testing of 2593-resistant spontaneous Mab mutants; assay type: cell-based, Mycobacterium abscessus; conditions: cross-resistance test

Row | Structure (SMILES) | MIC (M. abscessus ATCC 19977) [µg/mL] | IC50 [1] [µM] | increase in susceptibility against the ΔwhiB7 strain [2] | WT/∆2780c ratio [3] | increase in susceptibility in the ΔtetV strain ([3]; versus wild type) [fold] | ∆2780c/∆3508c ∆2780c ratio [4] | whole-cell accumulation (Mab ATCC 19977) [nM/10^10 CFU] | increase in SPC susceptibility of Mab Δ2780c deletion mutants [5] [fold] | susceptibility of 2593-resistant mutants [6]
1 | CN[C@@H]1[C@H](O)[C@H](NC)[C@H]2O[C@@]3(O)C(=O)C[C@@H](C)O[C@H]3O[C@@H]2[C@H]1O [SPC, spectinomycin] | 256 (≈ 770 µM) | 0.8 ± 0.21 | eightfold | 64 | 64 | 1 | 38.2 ± 9.0 | > 100 | 
2 | NCC[C@H](O)C(=O)N[C@@H]1C[C@H](N)[C@@H](O[C@H]2O[C@H](CN)[C@@H](O)[C@H](O)[C@H]2O)[C@H](O)[C@H]1O[C@H]1O[C@H](CO)[C@@H](O)[C@H](N)[C@H]1O [AMK, amikacin] |  |  |  | 1 |  | 8 |  |  | remained susceptible
